Values joined by “and” are separate entries in the source; they are usually repeats but may differ in a detail not shown here. Equal entries are not always repeated.

Assay [1] deals with T1, Sodium-dependent dopamine transporter (Rattus norvegicus, UniProt P23977). Put plainly: Displacement of [3H]WIN-35428 from dopamine transporter (DAT) in Rat Caudate Putamen. Type of assay: tissue-based. The method, boiled down: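 Ki is the inhibition constant derived for the unlabeled ligand. Values are the mean ± SEM of three experiments run in triplicate. Compounds were tested as HCl salts unless noted, some as fumarate salts. Data were fitted to single-site versus two-site binding models.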

For assay [2], the species on record is Rattus norvegicus. Briefly: Compound was evaluated for inhibition of [3H]- dopamine Uptake in rat caudate - putamen tissue. The class given is functional. The method, boiled down:
(§1)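 [3H]dopamine uptake into rat caudate-putamen tissue. IC50 values are the mean ± SEM of three experiments, each run in triplicate. Compounds were tested as HCl salts unless noted, some as fumarate salts.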

Assay [3] is filed under the species Mus musculus. Put plainly: Stimulation of locomotor activity of Mice. The class given is functional. The gist of the method: (§2)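 Mice given drug or saline vehicle, with horizontal activity counts recorded in 10 min periods over a 60 min session. Eight mice per dose, doses in µmol/kg. The dose-response used the first 30 min after injection. ED50 is from the dose-response, and the maximal stimulant effect and time course were also assessed.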

The species entered for assay [4] is Mus musculus. Briefly: Stimulation of locomotor activity of mice. The class given is functional. The gist of the method:
as §2

The species entered for assay [5] is Rattus norvegicus. Put plainly: Values for substitution for Cocaine in rats Trained to discriminate Cocaine from saline. The class given is functional. The method, boiled down: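 Read-out is the percentage of responses on the cocaine-appropriate lever, with doses in µmol/kg. Lever selection was counted unreliable below 0.02 responses/s, and a point was dropped if fewer than half of subjects met this rate. Four to six rats per point. ED50 given with 95% confidence limits.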

The species entered for assay [6] is Rattus norvegicus. Briefly: Compound was evaluated for inhibition of [3H]- dopamine uptake in rat caudate - putamen tissue. The class given is functional. The method, boiled down: as §1
Assay [7] addresses T1, Sodium-dependent dopamine transporter. Put plainly: Compound was evaluated for its ability to displace [3H]WIN-35428 from dopamine transporter in rat caudate putamen tissue. Type of assay: tissue-based. The method, boiled down: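 Rat caudate-putamen tissue, displacing bound [3H]WIN 35,428. Ki is the inhibition constant derived for the unlabeled ligand. Values are the mean ± SEM of three experiments run in triplicate. Compounds were tested as HCl salts unless noted, some as fumarate salts. Data were fitted to single-site versus two-site binding models.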

T1 sequence (P23977 whole entry): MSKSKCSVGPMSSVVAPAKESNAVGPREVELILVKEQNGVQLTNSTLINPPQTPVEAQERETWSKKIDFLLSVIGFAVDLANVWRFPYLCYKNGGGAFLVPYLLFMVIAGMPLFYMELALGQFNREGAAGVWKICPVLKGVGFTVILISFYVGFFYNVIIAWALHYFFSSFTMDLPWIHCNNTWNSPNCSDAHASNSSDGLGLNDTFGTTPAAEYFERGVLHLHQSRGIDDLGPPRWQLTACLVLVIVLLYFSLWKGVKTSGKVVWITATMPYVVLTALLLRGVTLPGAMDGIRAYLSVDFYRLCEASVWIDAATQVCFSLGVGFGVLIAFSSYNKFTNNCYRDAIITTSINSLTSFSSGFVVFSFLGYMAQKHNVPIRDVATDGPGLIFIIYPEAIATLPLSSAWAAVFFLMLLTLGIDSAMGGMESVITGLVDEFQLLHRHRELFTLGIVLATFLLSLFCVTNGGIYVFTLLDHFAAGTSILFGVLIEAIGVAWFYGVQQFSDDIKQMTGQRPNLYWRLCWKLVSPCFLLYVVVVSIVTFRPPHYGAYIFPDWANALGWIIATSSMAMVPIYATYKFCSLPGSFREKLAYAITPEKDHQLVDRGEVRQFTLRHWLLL

The Ki is the dissociation constant of the complex between target and ligand, obtained from inhibition or displacement. A low value points to a stronger hold on the target. The IC50 is the concentration needed to halve the response being measured. The low end stands for inhibition by little substance, the high end for a need for much substance. `CN1C2CCC1C(CCCc1ccccc1)C(c1ccccc1)C2` (stereo not given) registered a Ki in assay [1] of 16 nM. In the assay listed under Rattus norvegicus [2], this molecule displayed a half-maximal inhibitory concentration (IC50) of 43 nM.

Usually ED50 stands for the midpoint of the dose-response relation. A lower ED50 goes with greater potency. In assay [1], `COC(=O)/C=C/C1C(c2ccccc2)CC2CCC1N2C` (stereo not given) had a Ki of 22 nM. Also, the ED50 stood at 4.74 µmol/kg in the assay filed under Mus musculus [3] and 12.8 µmol/kg in the assay filed under Rattus norvegicus [5]. The molecule further returned a Max effect in the assay filed under Mus musculus [4] of 14996 Counts 10min-1. Besides, in the assay filed under Rattus norvegicus [6], inhibition was half-maximal at 123 nM (IC50).

For `COC(=O)CCC1C(c2ccccc2)CC2CCC1N2C` (stereo not given), the Ki in assay [1] amounted to 23 nM. The same molecule displayed an IC50 in the assay filed under Rattus norvegicus [6] of 166 nM.

As to `CN1C2CCC1C(/C=C/CO)C(c1ccccc1)C2` (stereo not given), in assay [7], the Ki was 26 nM. In the assay listed under Rattus norvegicus [6], this molecule showed an IC50 of 159 nM.

Turning to `COC(=O)[C@@H]1C2CC[C@H](C[C@@H]1c1ccccc1)N2C` (single isomer, unassigned), the Ki in assay [1] is 33 nM and 314 nM. Inhibition in the assay listed under Rattus norvegicus [2] was half-maximal at 373 nM (IC50).

`COC(=O)CCCCC1C(c2ccccc2)CC2CCC1N2C` (stereo not given) returned a Ki in assay [1] of 30 nM. In the assay listed under Rattus norvegicus [2], this molecule had an IC50 of 130 nM.

In assay [1], `CN1C2CCC1C(CCCO)C(c1ccccc1)C2` (stereo not given) returned a Ki of 11 nM. Further, in the assay filed under Mus musculus [4], the ED50 was 12 µmol/kg and the Max effect came to 20820 Counts 10min-1. This molecule registered a 50% effective dose (ED50) in the assay filed under Rattus norvegicus [5] of 12.9 µmol/kg. For the same molecule, the IC50 in the assay listed under Rattus norvegicus [2] came to 64 nM.

The molecule `CN1C2CCC1C(CCC(=O)c1ccccc1)C(c1ccccc1)C2` (stereo not given) had a Ki in assay [1] of 28 nM. This molecule also returned a half-maximal inhibitory concentration (IC50) in the assay listed under Rattus norvegicus [2] of 47 nM.

In the assay listed under Mus musculus [4], `COC(=O)[C@H]1[C@@H](OC(=O)c2ccccc2)C[C@@H]2CC[C@H]1N2C` [COCAINE] had an ED50 of 20.8 µmol/kg and a Max effect of 12518 Counts 10min-1. Also, the ED50 in the assay filed under Rattus norvegicus [5] amounted to 8.74 µmol/kg.

Consider `COC(=O)/C=C/CCC1C(c2ccccc2)CC2CCC1N2C` (stereo not given), for which, in assay [1], the Ki was 20 nM. Also, in the assay filed under Mus musculus [4], the ED50 was 9.21 µmol/kg and the Max effect came to 17327 Counts 10min-1. Further, in the assay filed under Rattus norvegicus [5], the ED50 is 15 µmol/kg. This molecule also yielded an IC50 in the assay listed under Rattus norvegicus [2] of 203 nM.

The record behind these values is ChEMBL document CHEMBL1129968, “Synthesis, dopamine transporter affinity, dopamine uptake inhibition, and locomotor stimulant activity of 2-substituted 3 beta-phenyltropane derivatives” (J Med Chem, 1997).
